Assay outcomes: PubChem, several laboratories
An excerpt weighted towards active compounds, which were near 1.7% of everything screened.
VIM-2 inhibitor: inhibitors of Pseudomonas aeruginosa VIM-2 metallo-beta-lactamase; inhibition, % at 5.6 µM; 0.89% of 290,000 active; purified VIM-2, nitrocefin hydrolysis, epi-absorbance fluorescence;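 active = inhibition above the mean of all tested compounds plus 3 SD, cutoff set per screening run, cut at about 7.5% in these data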;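 also: red hydrolysis product quenches plate fluorescence so inhibitors raise well fluorescence; 0% = enzyme with DMSO and 100% = DMSO without enzyme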
IMP-1 inh-1: blocks Pseudomonas aeruginosa IMP-1 metallo-beta-lactamase; purified IMP-1, nitrocefin hydrolysis, epi-absorbance fluorescence; inhibition, % at 5.6 µM; 0.45% of 290,000 active;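 active = inhibition above the mean plus 3 SD of all compounds in the same screening run, cut at about 4.5% in these data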;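 also: 0% = IMP-1 with DMSO and 100% = DMSO wells lacking enzyme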
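System – purified recombinant IMP-1 beta-lactamase · Input – IMP-1 dispensed at 0.2 nM · Timing – 15 min preincubation plus 25 min reaction at 25 °C · Signal – Epi-absorbance fluorescence, 480 nm excitation, 530 nm emission · Measure – percent IMP-1 inhibition derived from blank-referenced optical density · Controls – Enzyme-plus-DMSO low control, enzyme-free DMSO high control · Replication – singlicate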
PolyA inhibitor: yeast polyadenylation inhibition; S. cerevisiae SKY197-pL101 polyadenylation reporter, beta-gal luminescence; efflux-impaired pdr1/pdr3 knockout yeast; score 100 = 6 SD above DMSO; 0.02% of 300,000 active; activity score, % at 12 µM; AID 1875;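 active = lowest replicate activity score at least 50, where 100 means six control SD above control mean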;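 also: yeast exposed to compound for 9 h at 30 °C; higher score means more reporter readthrough which indicates perturbed polyadenylation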
proCasp7 act: activates human procaspase-7, counter-screen for procaspase-3 activators; P55210; recombinant procaspase-7, Ac-DEVD-pNA absorbance 405 nm; D23A/D198A/D206A triple mutant, cannot self-cleave; scale: DMSO 0, 5 µM enzyme 100; activation, % at 8.5 µM; 0.093% of 330,000 active; AID 463210;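 active = percent activation above the screen-wide mean plus 3 SD, cut at about 25% in these data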
Target sequence (P55210 whole entry D23A/D198A/D206A): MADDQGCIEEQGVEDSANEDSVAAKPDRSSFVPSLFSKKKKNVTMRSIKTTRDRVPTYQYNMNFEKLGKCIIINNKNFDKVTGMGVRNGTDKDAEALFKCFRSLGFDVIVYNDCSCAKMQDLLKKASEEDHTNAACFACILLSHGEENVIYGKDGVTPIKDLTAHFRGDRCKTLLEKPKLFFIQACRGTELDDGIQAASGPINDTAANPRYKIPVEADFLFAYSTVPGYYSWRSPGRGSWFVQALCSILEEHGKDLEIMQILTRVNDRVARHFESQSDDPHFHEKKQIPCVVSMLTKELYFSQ
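buffer or medium = Zinc-free HEPES/NaCl buffer, pH 7.4 | material = Procaspase-7 triple mutant (PC-7 D3A) | input = 2 µM procaspase-7 mutant as dispensed | signal = Epi-absorbance of released pNA at 405 nm, two timepoints | timing = 1 h preincubation, 2 h reaction | replicates = singlicate compound testing | evaluation = % activation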
proCasp3 act: procaspase-3 (human) activation; recombinant procaspase-3 D3A, Ac-DEVD-pNA absorbance 405 nm; 0.11% of 330,000 active; activation, % at 8.5 µM; P42574; AID 463141;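 active = activation above the mean of all tested compounds plus 3 SD, cut at about 21% in these data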;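 also: 0% = DMSO alone and 100% = DMSO wells spiked with extra 5 µM PC-3 D3A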
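Assay system: Procaspase-3 D3A mutant, all three cleavage aspartates alanine. Buffer or medium: Zinc-free HEPES saline buffer with Triton X-100. Times: 1 h compound preincubation, 2 h substrate hydrolysis at 25 °C. Measured by: 405 nm absorbance of p-nitroaniline, reads at 0 and 120 min. Read-out basis: percent activation relative to control range. Replicates: singlicate.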
Neddylation inh: inhibitors of human cullin neddylation; 0.58% of 360,000 active; AID 651699; P61081+Q13564; TR-FRET cullin neddylation, biochemical; calls only at 25 µM; in the data active = inhibition above about 36%
IMP-1 inh-2: IMP-1 inhibition, counter-screen for VIM-2 inhibitors | shares compounds with VIM-2 inhibitor | purified IMP-1, nitrocefin hydrolysis, epi-absorbance fluorescence | inhibition, % at 5.6 µM | 1,300 tested, under 10 active | AID 1856; call rule not given here;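 also: 0% = enzyme with vehicle and 100% = vehicle without enzyme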
VIM-2 FRET ctr: VIM-2 FRET inhibition, artifact counter-screen | inhibition, % at 5.6 µM | AID 1857 | purified VIM-2, CCF2 FRET substrate hydrolysis | 23% of 1,300 active | shares compounds with VIM-2 inhibitor;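 active = inhibition above the mean of all tested compounds plus 3 SD, cut at about 19% in these data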;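 also: 0% = VIM-2 plus DMSO and 100% = no enzyme wells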
TEM-1 inh: blocks E. coli TEM-1 beta-lactamase in VIM-2 selectivity screen; shares compounds with VIM-2 inhibitor; Purified TEM-1, nitrocefin hydrolysis, epi-absorbance fluorescence; inhibition, % at 5.6 µM; 3% of 1,300 active; AID 1866;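 active = inhibition above that campaign's mean inhibition plus 3 SD, cut at about 0.46% in these data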;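 also: 0% = TEM-1 with DMSO and 100% = TEM-1 with 100 µM potassium clavulanate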
Target sequence (P62593 whole entry, looked up): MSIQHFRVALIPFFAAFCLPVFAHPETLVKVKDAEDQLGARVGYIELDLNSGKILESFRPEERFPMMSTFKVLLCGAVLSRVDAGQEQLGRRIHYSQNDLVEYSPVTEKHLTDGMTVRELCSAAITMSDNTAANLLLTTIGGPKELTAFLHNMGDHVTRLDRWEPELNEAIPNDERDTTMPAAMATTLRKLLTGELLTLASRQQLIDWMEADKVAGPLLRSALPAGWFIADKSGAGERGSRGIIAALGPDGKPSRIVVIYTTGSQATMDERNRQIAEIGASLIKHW
VIM-2 inh conf: confirmation of P. aeruginosa VIM-2 metallo-beta-lactamase inhibitors. purified VIM-2, nitrocefin hydrolysis, epi-absorbance. inhibition, % at 5.6 µM. shares compounds with VIM-2 inhibitor. 96% of 1,300 active;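 active = inhibition of the VIM-2 beta-lactamase enzyme above about 11% from the earlier first-round screen, limit read from the data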;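 also: 0% = VIM-2 with DMSO and 100% = buffer wells without enzyme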
An asterisk follows results filed as active; i = inactive; nt = no result given.

SMILES | VIM-2 inhibitor | IMP-1 inh-1 | PolyA inhibitor | proCasp7 act | proCasp3 act | Neddylation inh | IMP-1 inh-2 | VIM-2 FRET ctr | TEM-1 inh | VIM-2 inh conf
CN1CCN(c2ccc(NC(=O)c3ccc(-c4ccc(Br)cc4)o3)cc2)CC1 | 24* | -1 | 0 | -4 | -6 | i | -2 | -3 | -8 | 34*
C/C(=N/OC(=O)c1c(-c2c(Cl)cccc2Cl)noc1C)c1cnccn1 | -3 | -3 | -2 | 4 | 0 | i | nt | nt | nt | nt
COc1ccccc1C(=O)COC(=O)/C=C/c1ccccc1 | 13* | -2 | -11 | 0 | 4 | i | -4 | 29* | -2 | 18*
N#Cc1nc(-c2ccco2)oc1N1CCCC1 | -4 | -4 | -7 | 0 | -3 | nt | nt | nt | nt | nt
N#CC(C(=O)NC1CCCCC1)c1nc2ccccc2nc1N1CCN(c2ccc(F)cc2)CC1 (stereo unspecified) | -1 | -1 | 5 | nt | nt | nt | nt | nt | nt | nt
CCCc1cc(=O)oc2c(C)c(OCC(=O)NC3CCN(Cc4ccccc4)CC3)ccc12 | 16* | -3 | -1 | -4 | 11 | i | -3 | -6 | -7 | 27*
CN(c1ccc(C(=O)NCC2CCCO2)cc1)S(C)(=O)=O (stereo unspecified) | -1 | -4 | 7 | -4 | 1 | i | nt | nt | nt | nt
C[C@H](CO)N1C[C@H](C)[C@@H](CN(C)S(=O)(=O)c2ccccc2)Oc2ccc(NC(=O)CCN3CCOCC3)cc2C1=O | nt | nt | nt | -6 | -1 | i | nt | nt | nt | nt
COc1ccc2oc(C(=O)OCC(=O)N(C)Cc3ccccc3)c(C)c2c1 | nt | nt | -1 | 5 | 5 | nt | nt | nt | nt | nt
O=[N+]([O-])c1nn(-c2ccc3c(c2)OCCO3)n(O)c1=Nc1ccc(Cl)cc1 | 1 | 0 | 10 | -8 | 8 | i | nt | nt | nt | nt
Oc1c(Cl)cc(CN2CCCCC2)c2cccnc12 | 15* | -2 | -1 | -32 | -10 | i | -4 | 4 | -6 | 17*
CC(C)(C)NC(=O)N1CCN(c2nc(-c3ccccc3)ns2)CC1 | -2 | -3 | -14 | -1 | 3 | i | nt | nt | nt | nt
CCCc1nc(SCC(=O)NC2CCCC2)c2ccccc2n1 | -4 | -3 | -5 | -4 | 9 | i | nt | nt | nt | nt
Cc1c(OCC(=O)NCC(O)c2ccccc2)ccc2c3c(c(=O)oc12)CCC3 (stereo unspecified) | 20* | 0 | 3 | 8 | -4 | i | -3 | -4 | -9 | 28*
COc1ccc(-c2cc3c(=O)n(CC(=O)N4CCN(C)CC4)ncn3n2)cc1 | 17* | -5 | 1 | -2 | 1 | nt | -3 | -2 | -5 | 31*
COC(=O)c1ccc(N)cc1O | -2 | -5 | 10 | 9 | -3 | i | nt | nt | nt | nt
NC(=O)c1ccccc1OCCOCCOCCOc1ccccc1C(N)=O | -3 | -1 | -5 | -7 | 3 | i | nt | nt | nt | nt
CCN(CC)c1ccc(/C=N/NC(=O)Nc2ccccc2)cc1 | 0 | 1 | 4 | 1 | 2 | i | nt | nt | nt | nt
Cc1nn(CCc2n[nH]c(=S)n2-c2cccc(Cl)c2)c(C)c1[N+](=O)[O-] | 17* | -6 | -4 | -20 | -10 | i | -3 | 48* | -7 | 30*
O=C(O)C(C(=O)O)=C1C2CC3CC(C2)CC1C3 | 39* | -3 | 32 | 9 | 1 | i | -1 | 64* | -3 | 48*
Cc1ccc2nc3c(cc(C(=O)NC4CCCC4)c(=N)n3CCCn3ccnc3)c(=O)n2c1 | 29* | 0 | 0 | -8 | -13 | nt | -4 | -17 | -5 | 68*
CC1CCN(CCCNC(=O)c2cc3c(Cl)nc4ccccc4c3s2)CC1 | 23* | 0 | 5 | 0 | -8 | i | -2 | 9 | -4 | 32*
NNC(=O)c1ccc(COc2ccc3ccccc3c2)o1 | -2 | -2 | 1 | 3 | 0 | i | nt | nt | nt | nt
CCOC(=O)c1cc(C)nc(N2CCCCC2)c1C#N | 0 | -1 | -15 | 4 | 1 | i | nt | nt | nt | nt
O=C(O)CCS(=O)(=O)c1cccc2cccnc12 | 0 | -7 | 15 | -2 | 5 | i | nt | nt | nt | nt
SMILES | VIM-2 inhibitor | IMP-1 inh-1 | PolyA inhibitor | proCasp7 act | proCasp3 act | Neddylation inh | IMP-1 inh-2 | VIM-2 FRET ctr | TEM-1 inh | VIM-2 inh conf
CCc1cc(=O)oc2cc(OCC=C(C)C)ccc12 | -4 | -4 | -13 | 5 | 1 | i | nt | nt | nt | nt
Cc1c(OC(C)C(=O)NCCN2CCOCC2)ccc2c3c(c(=O)oc12)CCC3 (stereo unspecified) | 19* | -2 | 20 | 7 | 4 | nt | -5 | 2 | -13 | 26*
Cc1ccc(-c2nn3c(C)nnc3c3ccccc23)cc1S(=O)(=O)N(C)CCO | 21* | -3 | 6 | 10 | 3 | i | -5 | 1 | -6 | 32*
Cc1cccc(-n2c(C)n[nH]c2=S)c1C | 12* | -3 | -6 | -5 | 0 | i | -4 | 40* | -6 | 24*
Oc1c(Cl)cc(Cl)cc1CNc1ccccn1 | -4 | -3 | -4 | nt | nt | i | nt | nt | nt | nt
Oc1ccc(Nc2ncnc3ccccc23)cc1 | -1 | -2 | 1 | nt | nt | i | nt | nt | nt | nt
COc1ccc(-c2n[nH]c(=S)n2C2CCCCC2)cc1 | 7 | -3 | -3 | -14 | -6 | i | nt | nt | nt | nt
Cc1nc(N)c(C#N)c(-c2ccccc2)c1C | 1 | 1 | 12 | 0 | 2 | i | nt | nt | nt | nt
Cc1ccc(-c2nc(C(=O)NCCCN3CCOCC3)cc3c2[nH]c2ccccc23)cc1 | 1 | -3 | -1 | 8 | -5 | i | nt | nt | nt | nt
CCOc1ccc(C(=O)Nc2ccc(N3CCN(C)CC3)cc2)cc1Br | 24* | -3 | -7 | 8 | 7 | i | -3 | -3 | -7 | 43*
COc1cc(CNCc2ccccn2)ccc1OCc1cccc(Cl)c1 | 12* | -2 | 19 | -2 | -3 | i | -3 | -24 | -5 | 29*
COc1ccc(-c2nc3c(Cl)cc(C(F)(F)F)cn3c2Cc2cccc(Cl)c2)cc1OC | nt | nt | nt | nt | nt | i | nt | nt | nt | nt
